Data from ChEMBL document CHEMBL4422684, “Identification of novel lysine demethylase 5-selective inhibitors by inhibitor-based fragment merging strategy” (Bioorg Med Chem, 2019).

Legend:
[1] = target: Lysine-specific demethylase 5A (Homo sapiens, UniProt P29375); assay: Inhibition of human C-terminal FLAG-tagged KDM5A (1 to 1090 residues) expressed in baculovirus infected Sf9 insect cells at 1 uM using H3(1-21)K4(Me3)-GGK(Biotin)/2-OG as substrate measured after 1 hr by Alphalisa assay relative to control
In short: (§1)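 AlphaLISA demethylase assay in 50 mM HEPES pH 7.5, 0.1% BSA, 0.01% Tween 20 with DMSO. Enzyme and inhibitor combined, then peptide plus 2-OG (50 µM), Fe(II) (5 µM) and ascorbate (100 µM) in the added mix; 1 h at room temperature with shaking.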

[2] = target: T1, Lysine-specific demethylase 2A (Homo sapiens) (UniProt Q9Y2K7); assay: Inhibition of human N-terminal FLAG/Avi-tagged KDM2A (2 to 700 residues) expressed in baculovirus infected Sf9 insect cells at 50 uM using H3(21-44)-K36(Me2)-GK(Biotin)/2-OG as substrate measured after 1 hr by Alphalisa assay relative to control; in short: as §1
T1 sequence (whole entry): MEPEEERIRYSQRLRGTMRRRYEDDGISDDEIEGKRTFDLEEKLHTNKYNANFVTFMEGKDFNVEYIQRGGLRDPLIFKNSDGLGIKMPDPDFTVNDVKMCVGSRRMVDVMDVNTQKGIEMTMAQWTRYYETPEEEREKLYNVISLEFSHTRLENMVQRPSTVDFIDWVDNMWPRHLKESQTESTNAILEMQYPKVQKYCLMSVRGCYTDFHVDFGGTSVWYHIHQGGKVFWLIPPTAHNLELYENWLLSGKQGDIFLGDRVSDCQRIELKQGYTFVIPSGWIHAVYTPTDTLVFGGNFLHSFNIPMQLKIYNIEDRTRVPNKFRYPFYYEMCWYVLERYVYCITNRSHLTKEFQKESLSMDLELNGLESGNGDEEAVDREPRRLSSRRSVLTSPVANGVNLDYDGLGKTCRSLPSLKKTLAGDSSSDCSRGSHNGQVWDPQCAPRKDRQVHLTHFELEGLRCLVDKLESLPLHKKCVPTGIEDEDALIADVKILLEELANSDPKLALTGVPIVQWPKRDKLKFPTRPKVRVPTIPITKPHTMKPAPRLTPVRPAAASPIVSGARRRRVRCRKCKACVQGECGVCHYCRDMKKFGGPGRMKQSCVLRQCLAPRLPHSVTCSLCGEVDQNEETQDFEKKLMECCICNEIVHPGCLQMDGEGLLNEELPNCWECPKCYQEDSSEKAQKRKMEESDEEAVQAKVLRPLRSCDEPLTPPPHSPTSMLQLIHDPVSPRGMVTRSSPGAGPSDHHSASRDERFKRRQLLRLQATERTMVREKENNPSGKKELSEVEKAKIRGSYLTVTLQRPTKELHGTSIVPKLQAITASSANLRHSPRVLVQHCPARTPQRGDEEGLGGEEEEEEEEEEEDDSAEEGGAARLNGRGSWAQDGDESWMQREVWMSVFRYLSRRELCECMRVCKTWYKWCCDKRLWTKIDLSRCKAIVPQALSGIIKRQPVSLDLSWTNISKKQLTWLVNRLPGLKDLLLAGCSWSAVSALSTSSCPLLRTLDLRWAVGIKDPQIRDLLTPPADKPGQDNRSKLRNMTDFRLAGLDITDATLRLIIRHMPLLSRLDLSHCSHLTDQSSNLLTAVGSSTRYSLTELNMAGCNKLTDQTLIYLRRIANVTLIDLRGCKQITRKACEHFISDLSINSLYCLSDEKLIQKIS

[3] = target: T2, Lysine-specific demethylase 3A (Homo sapiens) (UniProt Q9Y4C1); assay: Inhibition of human N-terminal FLAG-tagged KDM3A (2 to 1321 residues) expressed in baculovirus infected Sf9 insect cells at 50 uM using H3(1-21)K9(Me1)-GGK(Biotin)/2-OG as substrate measured after 1 hr by Alphalisa assay relative to control; in short: as §1
T2 sequence (whole entry): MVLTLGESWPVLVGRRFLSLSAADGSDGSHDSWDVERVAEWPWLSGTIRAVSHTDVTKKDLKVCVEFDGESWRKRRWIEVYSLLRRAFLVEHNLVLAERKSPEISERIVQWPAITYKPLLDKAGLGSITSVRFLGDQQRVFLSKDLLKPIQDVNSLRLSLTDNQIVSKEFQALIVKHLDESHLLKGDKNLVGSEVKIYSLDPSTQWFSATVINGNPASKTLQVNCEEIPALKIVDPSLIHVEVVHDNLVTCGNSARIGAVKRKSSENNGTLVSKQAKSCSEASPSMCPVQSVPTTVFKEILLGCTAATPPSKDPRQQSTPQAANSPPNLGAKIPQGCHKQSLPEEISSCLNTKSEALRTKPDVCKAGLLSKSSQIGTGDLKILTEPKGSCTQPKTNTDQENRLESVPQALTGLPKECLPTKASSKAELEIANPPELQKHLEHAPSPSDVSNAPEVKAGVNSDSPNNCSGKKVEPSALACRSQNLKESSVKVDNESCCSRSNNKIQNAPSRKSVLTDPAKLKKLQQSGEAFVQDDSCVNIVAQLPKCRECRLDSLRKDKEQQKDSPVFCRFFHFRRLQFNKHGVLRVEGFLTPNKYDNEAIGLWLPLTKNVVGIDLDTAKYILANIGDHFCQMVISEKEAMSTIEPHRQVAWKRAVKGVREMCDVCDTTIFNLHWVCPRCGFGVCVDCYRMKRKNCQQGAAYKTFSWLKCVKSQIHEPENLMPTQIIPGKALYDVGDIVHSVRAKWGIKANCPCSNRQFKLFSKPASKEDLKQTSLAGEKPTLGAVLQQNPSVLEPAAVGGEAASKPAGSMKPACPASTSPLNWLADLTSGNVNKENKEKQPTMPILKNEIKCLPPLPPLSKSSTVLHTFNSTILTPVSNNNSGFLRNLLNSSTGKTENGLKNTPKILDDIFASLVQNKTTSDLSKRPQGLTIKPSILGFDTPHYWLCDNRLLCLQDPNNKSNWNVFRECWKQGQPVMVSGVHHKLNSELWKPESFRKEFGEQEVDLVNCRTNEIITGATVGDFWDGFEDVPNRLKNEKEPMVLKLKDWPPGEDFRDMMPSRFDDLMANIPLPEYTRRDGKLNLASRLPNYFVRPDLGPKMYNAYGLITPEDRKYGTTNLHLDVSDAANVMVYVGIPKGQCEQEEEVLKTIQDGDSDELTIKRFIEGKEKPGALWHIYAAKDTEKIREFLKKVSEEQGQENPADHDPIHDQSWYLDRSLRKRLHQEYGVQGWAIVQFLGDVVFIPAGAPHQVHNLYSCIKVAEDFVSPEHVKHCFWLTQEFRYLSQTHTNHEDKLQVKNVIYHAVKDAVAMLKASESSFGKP

[4] = target: Lysine-specific demethylase 5C (Homo sapiens, UniProt P41229); assay: Inhibition of full-length human N-terminal FLAG/His-tagged KDM5C (2 to 1560 residues) expressed in baculovirus infected Sf9 insect cells using H3(1-21)K4(Me3)-GGK(Biotin)/2-OG as substrate measured after 1 hr by Alphalisa assay; in short: as §1
Lysine-specific demethylase 5C, sequence (P41229 whole entry, the tested form may be a part): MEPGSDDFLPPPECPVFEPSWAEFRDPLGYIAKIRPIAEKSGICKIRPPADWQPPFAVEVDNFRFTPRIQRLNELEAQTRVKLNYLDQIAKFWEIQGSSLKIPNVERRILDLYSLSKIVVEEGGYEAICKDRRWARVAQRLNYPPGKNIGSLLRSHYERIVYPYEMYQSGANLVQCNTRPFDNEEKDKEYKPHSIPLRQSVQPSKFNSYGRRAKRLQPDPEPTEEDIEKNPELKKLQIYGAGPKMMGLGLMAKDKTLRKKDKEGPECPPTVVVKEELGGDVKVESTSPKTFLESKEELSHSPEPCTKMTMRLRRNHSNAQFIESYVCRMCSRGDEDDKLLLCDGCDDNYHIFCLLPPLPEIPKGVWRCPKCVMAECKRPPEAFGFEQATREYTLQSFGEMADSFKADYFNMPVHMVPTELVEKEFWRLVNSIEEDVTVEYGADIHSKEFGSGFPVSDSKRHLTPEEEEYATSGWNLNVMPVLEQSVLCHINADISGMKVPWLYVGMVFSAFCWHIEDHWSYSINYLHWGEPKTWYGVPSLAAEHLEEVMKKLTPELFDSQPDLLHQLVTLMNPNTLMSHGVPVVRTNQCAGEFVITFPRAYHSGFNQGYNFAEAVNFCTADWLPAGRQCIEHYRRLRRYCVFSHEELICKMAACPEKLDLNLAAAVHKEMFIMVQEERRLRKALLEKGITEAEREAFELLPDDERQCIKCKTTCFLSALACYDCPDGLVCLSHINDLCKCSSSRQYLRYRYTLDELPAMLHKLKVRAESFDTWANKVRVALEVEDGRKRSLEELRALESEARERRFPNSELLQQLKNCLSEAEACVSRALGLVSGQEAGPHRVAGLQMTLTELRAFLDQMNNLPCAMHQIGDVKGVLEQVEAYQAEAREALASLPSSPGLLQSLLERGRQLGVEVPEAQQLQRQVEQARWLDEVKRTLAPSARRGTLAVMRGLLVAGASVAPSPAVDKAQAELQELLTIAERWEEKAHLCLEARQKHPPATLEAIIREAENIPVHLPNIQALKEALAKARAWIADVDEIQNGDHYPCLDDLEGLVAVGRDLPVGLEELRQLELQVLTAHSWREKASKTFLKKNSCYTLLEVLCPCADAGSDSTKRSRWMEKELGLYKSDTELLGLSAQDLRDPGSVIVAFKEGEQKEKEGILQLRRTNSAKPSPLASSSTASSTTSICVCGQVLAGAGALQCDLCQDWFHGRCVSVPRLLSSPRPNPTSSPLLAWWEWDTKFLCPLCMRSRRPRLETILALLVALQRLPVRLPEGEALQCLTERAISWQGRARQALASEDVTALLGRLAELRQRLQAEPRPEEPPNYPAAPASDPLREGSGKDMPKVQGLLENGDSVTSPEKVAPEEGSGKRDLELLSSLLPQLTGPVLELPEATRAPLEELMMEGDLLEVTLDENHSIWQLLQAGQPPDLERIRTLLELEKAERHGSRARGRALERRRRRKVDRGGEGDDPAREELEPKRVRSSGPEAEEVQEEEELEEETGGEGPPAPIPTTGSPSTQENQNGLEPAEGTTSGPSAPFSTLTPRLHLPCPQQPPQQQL

Lysine-specific demethylase 5A, sequence (P29375 whole entry, the tested form may be a part): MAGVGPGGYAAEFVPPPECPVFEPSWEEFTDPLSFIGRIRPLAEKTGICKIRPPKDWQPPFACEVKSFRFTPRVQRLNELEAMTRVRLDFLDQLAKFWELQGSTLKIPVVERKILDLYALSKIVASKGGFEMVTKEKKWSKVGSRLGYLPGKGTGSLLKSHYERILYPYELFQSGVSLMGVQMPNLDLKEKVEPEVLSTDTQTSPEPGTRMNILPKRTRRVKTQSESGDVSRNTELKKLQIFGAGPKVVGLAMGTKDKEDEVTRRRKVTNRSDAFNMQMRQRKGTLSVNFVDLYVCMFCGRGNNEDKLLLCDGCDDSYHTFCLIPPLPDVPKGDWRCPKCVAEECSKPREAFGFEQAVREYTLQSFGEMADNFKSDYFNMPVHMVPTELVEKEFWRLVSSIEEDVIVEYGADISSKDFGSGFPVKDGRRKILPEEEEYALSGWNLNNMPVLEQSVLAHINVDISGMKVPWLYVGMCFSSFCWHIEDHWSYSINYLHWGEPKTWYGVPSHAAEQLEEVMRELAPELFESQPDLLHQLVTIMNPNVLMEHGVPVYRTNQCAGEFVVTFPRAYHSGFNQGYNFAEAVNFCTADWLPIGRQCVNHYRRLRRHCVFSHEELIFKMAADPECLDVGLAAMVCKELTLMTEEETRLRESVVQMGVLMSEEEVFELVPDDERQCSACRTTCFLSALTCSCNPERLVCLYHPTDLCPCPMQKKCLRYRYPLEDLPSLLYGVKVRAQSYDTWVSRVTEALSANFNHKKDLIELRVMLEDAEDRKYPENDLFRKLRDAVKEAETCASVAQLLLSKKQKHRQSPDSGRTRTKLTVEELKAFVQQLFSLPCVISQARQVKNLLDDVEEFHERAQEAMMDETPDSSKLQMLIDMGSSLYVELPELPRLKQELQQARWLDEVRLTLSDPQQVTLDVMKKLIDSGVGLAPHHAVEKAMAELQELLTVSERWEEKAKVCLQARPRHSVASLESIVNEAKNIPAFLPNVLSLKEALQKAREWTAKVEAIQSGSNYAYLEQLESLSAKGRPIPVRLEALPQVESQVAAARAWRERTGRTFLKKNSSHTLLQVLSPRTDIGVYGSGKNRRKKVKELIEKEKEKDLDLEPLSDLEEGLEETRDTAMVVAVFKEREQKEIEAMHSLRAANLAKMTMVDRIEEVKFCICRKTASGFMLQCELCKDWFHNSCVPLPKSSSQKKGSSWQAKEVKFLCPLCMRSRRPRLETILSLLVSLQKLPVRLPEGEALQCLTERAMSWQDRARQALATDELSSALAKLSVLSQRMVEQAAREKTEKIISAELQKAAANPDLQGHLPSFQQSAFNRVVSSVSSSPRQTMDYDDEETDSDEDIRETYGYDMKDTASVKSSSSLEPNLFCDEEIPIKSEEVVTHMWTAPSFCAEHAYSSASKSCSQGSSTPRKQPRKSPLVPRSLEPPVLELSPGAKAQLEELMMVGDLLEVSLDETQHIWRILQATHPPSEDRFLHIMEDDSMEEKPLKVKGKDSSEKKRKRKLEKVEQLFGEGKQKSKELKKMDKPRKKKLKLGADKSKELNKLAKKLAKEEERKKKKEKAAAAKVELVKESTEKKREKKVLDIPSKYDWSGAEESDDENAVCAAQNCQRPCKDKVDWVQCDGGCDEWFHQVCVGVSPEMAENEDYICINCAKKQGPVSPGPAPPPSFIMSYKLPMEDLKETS

Row | inhibition [1] | inhibition [2] | inhibition [3] | IC50 [4] | SMILES
1 | 68.9% | 25.7% | 31.9% | 3010 nM | CC(C)c1c(-c2ccccc2)[nH]c2c(C#N)cnn2c1=O
2 | 30.8% | 51.7% | 30.1% | 28900 nM | CCCCCN(C)CCCCC(=O)N(O)CCC(=O)O
3 | 97.9% | 13.4% | 61.5% | 5.84 nM | CCCCCCN(C)Cc1ccc(-c2[nH]c3c(C#N)cnn3c(=O)c2C(C)C)cc1
4 | – | 38.4% | – | 6.24 nM | CCCCCCN(C)CCc1ccc(-c2[nH]c3c(C#N)cnn3c(=O)c2C(C)C)cc1
